Activity calls are given as the source filed them. The rule behind the calls is not given here.
Experiments:
SK-BR-3 [1] = assay: Cytotoxicity against human SKBR3 cells after 72 hrs by MTT assay; assay type: functional, cell-based; details: SK-BR-3, 72 h
Outline: (§1)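 MTT growth-inhibition assay on SKBR-3 breast cancer and CEM leukemia cells, 72 h exposure over 0.1–10 μM. IC50 is the concentration giving 50% growth inhibition, derived by linear regression and reported as a mean of six experiments. Single-concentration entries are taken at 10 μM, the top of the range.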

CCRF-CEM [2] = assay: Cytotoxicity against human CCRF-CEM cells after 72 hrs by MTT assay; assay type: functional, cell-based; outline: as §1
Calf thymus DNA = assay: Displacement of ethidium bromide from calf thymus DNA by fluorescence assay; assay type: nucleic-acid assay, Bos taurus; details: for Kapp: Bos taurus
Outline: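 Fluorometric intercalator displacement. EC50 is the drug concentration that cuts DNA-bound ethidium fluorescence by 50%, given as the mean of three determinations ± SEM. Apparent binding constant is calculated taking the ethidium binding constant as 10^7 M-1.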

[3] = target: DNA topoisomerase 2-alpha (Homo sapiens) (UniProt P11388); assay: Stimulation of human recombinant topoisomerase 2alpha-mediated SV40 DNA cleavage at 10 uM after 45 mins by PAGE
Sequence of DNA topoisomerase 2-alpha (Homo sapiens) (P11388 whole entry): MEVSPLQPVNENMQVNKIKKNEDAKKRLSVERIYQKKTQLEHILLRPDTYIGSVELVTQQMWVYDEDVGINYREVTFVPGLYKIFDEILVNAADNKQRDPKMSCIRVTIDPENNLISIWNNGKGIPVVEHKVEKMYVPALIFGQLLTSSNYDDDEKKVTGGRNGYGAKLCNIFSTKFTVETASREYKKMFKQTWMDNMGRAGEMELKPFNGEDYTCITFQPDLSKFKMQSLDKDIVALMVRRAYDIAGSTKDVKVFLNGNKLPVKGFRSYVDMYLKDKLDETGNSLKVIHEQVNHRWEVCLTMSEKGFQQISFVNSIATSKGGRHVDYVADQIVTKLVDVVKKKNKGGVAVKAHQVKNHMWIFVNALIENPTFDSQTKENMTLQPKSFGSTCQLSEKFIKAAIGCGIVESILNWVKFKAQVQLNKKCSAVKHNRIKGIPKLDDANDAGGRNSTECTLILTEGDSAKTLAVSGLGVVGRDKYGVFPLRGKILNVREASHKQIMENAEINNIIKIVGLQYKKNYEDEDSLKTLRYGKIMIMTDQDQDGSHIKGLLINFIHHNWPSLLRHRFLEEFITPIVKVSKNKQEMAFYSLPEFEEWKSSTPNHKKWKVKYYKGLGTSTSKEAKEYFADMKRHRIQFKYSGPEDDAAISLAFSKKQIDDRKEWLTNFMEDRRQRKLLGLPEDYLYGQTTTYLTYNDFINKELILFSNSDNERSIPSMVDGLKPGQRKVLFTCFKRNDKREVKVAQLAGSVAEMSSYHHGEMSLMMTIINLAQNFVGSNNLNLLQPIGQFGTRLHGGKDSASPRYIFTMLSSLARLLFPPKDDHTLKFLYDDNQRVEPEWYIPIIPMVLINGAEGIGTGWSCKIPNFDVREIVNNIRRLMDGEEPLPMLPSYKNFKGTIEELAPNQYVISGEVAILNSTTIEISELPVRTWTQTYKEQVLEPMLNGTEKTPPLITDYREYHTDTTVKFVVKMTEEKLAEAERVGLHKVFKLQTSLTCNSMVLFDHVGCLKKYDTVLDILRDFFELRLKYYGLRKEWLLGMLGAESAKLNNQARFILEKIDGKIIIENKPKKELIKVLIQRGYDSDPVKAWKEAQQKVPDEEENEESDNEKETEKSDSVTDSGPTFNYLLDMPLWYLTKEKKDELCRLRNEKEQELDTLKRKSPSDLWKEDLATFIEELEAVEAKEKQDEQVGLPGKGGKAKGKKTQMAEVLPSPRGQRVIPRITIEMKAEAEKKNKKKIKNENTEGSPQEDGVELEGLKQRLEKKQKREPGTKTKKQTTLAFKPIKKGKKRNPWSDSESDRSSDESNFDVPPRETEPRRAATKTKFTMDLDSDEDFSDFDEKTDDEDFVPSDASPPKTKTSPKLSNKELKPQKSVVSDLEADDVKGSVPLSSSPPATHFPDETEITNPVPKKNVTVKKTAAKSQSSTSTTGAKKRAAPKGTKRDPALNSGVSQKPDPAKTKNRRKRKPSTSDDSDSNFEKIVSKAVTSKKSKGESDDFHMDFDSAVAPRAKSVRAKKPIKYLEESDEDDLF
Outline: (§2)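 Cleavage assay with recombinant human DNA topoisomerase IIα, using SV40 DNA as substrate, to test for stimulation of DNA cleavage (poison activity).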

[4] = target: DNA topoisomerase 2-alpha (Homo sapiens) (UniProt P11388); assay: Stimulation of human recombinant topoisomerase 2alpha-mediated SV40 DNA cleavage at 50 uM after 45 mins by PAGE; outline: as §2
HL-60 [5] = assay: Induction of apoptosis in human HL60 cells assessed as caspase 3 activation at 5 uM after 4 hrs by DEVDase activity assay; assay type: functional, cell-based
Outline: (§3)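 HL60 cells exposed to 5 μM for 4 or 24 h. DEVDase (effector caspase 3/7) activity measured on the DEVD peptide substrate.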

HL-60 [6] = assay: Induction of apoptosis in human HL60 cells assessed as caspase 3 activation at 5 uM after 24 hrs by DEVDase activity assay; assay type: functional, cell-based; outline: as §3
HL-60 [7] = assay: Induction of apoptosis in human HL60 cells assessed as decrease in procaspase 3 level at 5 uM after 4 hrs by Western blotting; assay type: functional, cell-based
Outline: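 HL60 cells incubated 4 h with 5 μM. Extracted proteins analysed by Western blot for the 32 kDa procaspase 3 precursor and its active proteolytic fragment.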

HL-60 [8] = assay: Induction of apoptosis in human HL60 cells assessed as caspase 3 activation after 4 hrs by DEVDase activity assay; assay type: functional, cell-based
Outline: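 HL60 cells treated 4 h at the indicated doses, then collected. Caspase (DEVDase) activity determined.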

SH-SY5Y [9] = assay: Cytotoxicity against human SH-SY5Y at 1 to 5 uM after 72 hrs by trypan blue exclusion assay; assay type: functional, cell-based
Outline: (§4)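 SH-SY5Y neuroblastoma cells incubated with compounds at 1 to 5 μM for the indicated times up to 72 h. Viable cells counted by dye exclusion.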

SH-SY5Y [10] = assay: Cytotoxicity against human SH-SY5Y after 72 hrs by trypan blue exclusion assay; assay type: functional, cell-based; outline: as §4
SH-SY5Y [11] = assay: Cytotoxicity against human SH-SY5Y at 1 uM after 24 hrs by trypan blue exclusion assay; assay type: functional, cell-based
Outline: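 SH-SY5Y cells given 1 μM. Viability at 24 h scored by dye exclusion.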

SH-SY5Y [12] = assay: Cytotoxicity against human SH-SY5Y assessed as cell viability at 5 uM after 20 hrs by trypan blue exclusion assay; assay type: functional; details: read-out: Activity
Outline: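 SH-SY5Y cells exposed to 5 μM for 20 h. Viable cell fraction assessed by dye exclusion.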

SH-SY5Y [13] = assay: Cytotoxicity against human SH-SY5Y assessed as decrease in ERK1 protein level at 5 uM after 20 hrs by Western blotting; assay type: functional, cell-based
Outline: (§5)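 SH-SY5Y cells treated 20 h with 5 μM, then harvested. Protein content and phosphorylation status in cell extracts read by Western blotting at 50 μg protein per lane.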

SH-SY5Y [14] = assay: Cytotoxicity against human SH-SY5Y assessed as decrease in ERK2 protein level at 5 uM after 20 hrs by Western blotting; assay type: functional, cell-based; outline: as §5
SH-SY5Y [15] = assay: Cytotoxicity against human SH-SY5Y assessed as decrease in ERK1 phosphorylation at 5 uM after 20 hrs by Western blotting; assay type: functional, cell-based; outline: as §5
SH-SY5Y [16] = assay: Cytotoxicity against human SH-SY5Y assessed as decrease in ERK2 phosphorylation at 5 uM after 20 hrs by Western blotting; assay type: functional, cell-based; outline: as §5
HL-60 [17] = assay: Cytotoxicity against human HL60 cells after 24 hrs by dye exclusion assay; details: HL-60, 24 h
CCRF-CEM [18] = assay: Cytotoxicity against human CCRF-CEM cells at 10 uM after 72 hrs by MTT assay; assay type: functional, cell-based; outline: as §1
SH-SY5Y [19] = assay: Induction of apoptosis in human SH-SY5Y cells assessed as caspase 3 activation at 5 uM after 24 hrs by DEVDase activity assay; assay type: functional, cell-based
Outline: (§6)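 SH-SY5Y neuroblastoma, H9c2 heart and Jurkat T cells treated 24 h with 5 μM. Caspase (DEVDase) activation measured, reported as mean ± SEM of triplicates.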

H9c2 = assay: Induction of apoptosis in rat H9c2 cells assessed as caspase 3 activation at 5 uM after 24 hrs by DEVDase activity assay; assay type: cell-based; details: h9c2, 24 h; outline: as §6
Jurkat = assay: Induction of apoptosis in human Jurkat T cells assessed as caspase 3 activation at 5 uM after 24 hrs by DEVDase activity assay; assay type: functional, cell-based; outline: as §6
SH-SY5Y [20] = assay: Cytotoxicity against human SH-SY5Y assessed as cell survival at 1 uM after 72 hrs by trypan blue exclusion assay; assay type: functional; details: read-out: Survival
Outline: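 SH-SY5Y neuroblastoma cells incubated with compound at 1 to 5 μM for the indicated times, including 24 h and 72 h. Viable cells were then counted by dye exclusion and expressed as cell survival.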

SH-SY5Y [21] = assay: Cytotoxicity against human SH-SY5Y assessed as p53 protein accumulation at 1 uM after 20 hrs by Western blotting; assay type: functional, cell-based
Outline: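 SH-SY5Y extracts prepared after 20 h incubation at the indicated concentrations. p53 content measured by Western blot, 50 μg protein loaded per point.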

SH-SY5Y [22] = assay: Cytotoxicity against human SH-SY5Y assessed as p53 protein accumulation at 5 uM after 20 hrs by Western blotting; assay type: functional, cell-based; outline: as §5
SK-BR-3 [23] = assay: Cytotoxicity against human SKBR3 cells at 10 uM after 72 hrs by MTT assay; assay type: functional, cell-based; outline: as §1

## COc1ccccc1CNCCCN1C(=O)c2ccc3c4c(ccc(c24)C1=O)C(=O)N(CCCNCc1ccccc1OC)C3=O
SK-BR-3 [1]
  IC50: 0.2 µM
CCRF-CEM [2]
  IC50: 0.4 µM
Calf thymus DNA
  EC50: 0.122 µM
  Kapp: 2.07 ×10⁸ /M
[3]
  Activity: inactive
[4]
  Activity: inactive
HL-60 [5]
  Activity: Active
HL-60 [6]
  Activity: Active
HL-60 [7]
  Activity: Active
HL-60 [8]
  Activity: Dose-dependent effect
SH-SY5Y [9]
  Activity: Active
SH-SY5Y [10]
  IC50: 1.4 µM
SH-SY5Y [11]
  Activity: inactive
SH-SY5Y [12]
  viability at 5 µM: 70%
SH-SY5Y [13]
  Activity: Active
SH-SY5Y [14]
  Activity: Active
SH-SY5Y [15]
  Activity: Active
SH-SY5Y [16]
  Activity: Active
HL-60 [17]
  IC50: 1.2 µM

## COc1ccccc1CNCCN1C(=O)c2cccc3cccc(c23)C1=O
SK-BR-3 [1]
  IC50: 2 µM
CCRF-CEM [18]
  Activity: inactive
[3]
  Activity: inactive
[4]
  Activity: inactive

## COc1ccccc1CNCCN1C(=O)c2ccc3c4c(ccc(c24)C1=O)C(=O)N(CCNCc1ccccc1OC)C3=O
SK-BR-3 [1]
  IC50: 0.7 µM
CCRF-CEM [2]
  IC50: 1.3 µM
Calf thymus DNA
  EC50: 0.093 µM
  Kapp: 2.72 ×10⁸ /M
[3]
  Activity: inactive
[4]
  Activity: inactive
HL-60 [5]
  Activity: Active
HL-60 [6]
  Activity: Active
HL-60 [7]
  Activity: Active
HL-60 [8]
  Activity: Dose-dependent effect
SH-SY5Y [19]
  Activity: Active
H9c2
  Activity: Active
Jurkat
  Activity: Active
SH-SY5Y [20]
  viability at 1 µM: 60%
SH-SY5Y [9]
  Activity: Active
SH-SY5Y [10]
  IC50: 1.4 µM
SH-SY5Y [21]
  Activity: Active
SH-SY5Y [12]
  viability at 5 µM: 70%
SH-SY5Y [13]
  Activity: Active
SH-SY5Y [14]
  Activity: Active
SH-SY5Y [15]
  Activity: Active
SH-SY5Y [16]
  Activity: Active
HL-60 [17]
  IC50: 0.9 µM

## COc1ccccc1CNCCCCCCCCCN1C(=O)c2ccc3c4c(ccc(c24)C1=O)C(=O)N(CCCCCCCCCNCc1ccccc1OC)C3=O
SK-BR-3 [1]
  IC50: 0.4 µM
CCRF-CEM [2]
  IC50: 1.4 µM

## CN(C)CCN1C(=O)c2cccc3cc([N+](=O)[O-])cc(c23)C1=O [MITONAFIDE]
Calf thymus DNA
  EC50: 11.5 µM
  Kapp: 2.2 ×10⁶ /M
HL-60 [5]
  Activity: Active
HL-60 [6]
  Activity: Active
SH-SY5Y [22]
  Activity: Active
SH-SY5Y [12]
  viability at 5 µM: 70%
SH-SY5Y [13]
  Activity: Active
SH-SY5Y [14]
  Activity: Active
SH-SY5Y [15]
  Activity: inactive
SH-SY5Y [16]
  Activity: inactive
HL-60 [17]
  IC50: 1.6 µM

## COc1ccccc1CNCCCCN1C(=O)c2ccc3c4c(ccc(c24)C1=O)C(=O)N(CCCCNCc1ccccc1OC)C3=O
SK-BR-3 [1]
  IC50: 0.7 µM
CCRF-CEM [2]
  IC50: 0.8 µM

## COc1ccccc1CNCCCCCCCCCCN1C(=O)c2cccc3cccc(c23)C1=O
SK-BR-3 [1]
  IC50: 2 µM
CCRF-CEM [2]
  IC50: 8 µM

## COc1ccccc1CNCCCCCCCCN1C(=O)c2ccc3c4c(ccc(c24)C1=O)C(=O)N(CCCCCCCCNCc1ccccc1OC)C3=O
SK-BR-3 [1]
  IC50: 1 µM
CCRF-CEM [2]
  IC50: 1.6 µM

## COc1ccccc1CNCCCCCCCN1C(=O)c2ccc3c4c(ccc(c24)C1=O)C(=O)N(CCCCCCCNCc1ccccc1OC)C3=O
SK-BR-3 [1]
  IC50: 1.7 µM
CCRF-CEM [2]
  IC50: 2.5 µM

## COc1ccccc1CNCCCCCCCN1C(=O)c2cccc3cccc(c23)C1=O
SK-BR-3 [23]
  Activity: inactive
CCRF-CEM [18]
  Activity: inactive

## COc1ccccc1CNCCCCCCN1C(=O)c2ccc3c4c(ccc(c24)C1=O)C(=O)N(CCCCCCNCc1ccccc1OC)C3=O
SK-BR-3 [1]
  IC50: 1.2 µM
CCRF-CEM [2]
  IC50: 2.2 µM

## COc1ccccc1CNCCCN1C(=O)c2cccc3cccc(c23)C1=O
SK-BR-3 [23]
  Activity: inactive
CCRF-CEM [18]
  Activity: inactive

## COc1ccccc1CNCCCCCN1C(=O)c2cccc3cccc(c23)C1=O
SK-BR-3 [23]
  Activity: inactive
CCRF-CEM [18]
  Activity: inactive

## COc1ccccc1CNCCCCCCN1C(=O)c2cccc3cccc(c23)C1=O
SK-BR-3 [23]
  Activity: inactive
CCRF-CEM [18]
  Activity: inactive

## COc1ccccc1CNCCCCCCCCN1C(=O)c2cccc3cccc(c23)C1=O
SK-BR-3 [1]
  IC50: 1.4 µM
CCRF-CEM [2]
  IC50: 1.2 µM

## COc1ccccc1CNCCCCCCCCCN1C(=O)c2cccc3cccc(c23)C1=O
SK-BR-3 [1]
  IC50: 0.5 µM
CCRF-CEM [2]
  IC50: 1.3 µM
[3]
  Activity: inactive
[4]
  Activity: inactive

## COc1ccccc1CNCCCCN1C(=O)c2cccc3cccc(c23)C1=O
SK-BR-3 [1]
  IC50: 1.7 µM
CCRF-CEM [2]
  IC50: 3.2 µM

## COc1ccccc1CNCCCCCN1C(=O)c2ccc3c4c(ccc(c24)C1=O)C(=O)N(CCCCCNCc1ccccc1OC)C3=O
SK-BR-3 [1]
  IC50: 1.1 µM
CCRF-CEM [2]
  IC50: 1.1 µM

## COc1ccccc1CNCCCCCCCCCCN1C(=O)c2ccc3c4c(ccc(c24)C1=O)C(=O)N(CCCCCCCCCCNCc1ccccc1OC)C3=O
SK-BR-3 [1]
  IC50: 0.2 µM
CCRF-CEM [2]
  IC50: 0.7 µM

From ChEMBL document CHEMBL1154737, “Design, synthesis, and biological evaluation of substituted naphthalene imides and diimides as anticancer agent” (J Med Chem, 2009)
